Measurements from ChEMBL document CHEMBL4325909, “Synthesis and evaluation of chalcone analogues containing a 4-oxoquinazolin-2-yl group as potential anti-tumor agents” (Eur J Med Chem, 2019).
Activity calls are given as the source filed them. The calls are words filed in the database; no cut-off is given here.

Columns and labels:
HCT-116 [1] = assay: Induction of apoptosis in human HCT116 cells after 12 hrs by annexin V-FITC/propidium iodide staining-based flow cytometry method; type: functional, cell-based
MCF-10A [2] = assay: Induction of apoptosis in human MCF10A cells after 12 hrs by annexin V-FITC/propidium iodide staining-based flow cytometry method; type: cell-based
Outline: (§1)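 Cells were stained with Annexin V-FITC/PI and gated by flow cytometry into live, early apoptotic, late apoptotic and necrotic quadrants. Apoptotic fraction is early plus late, mean ± SD of three independent experiments.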

HCT-116 [3] = assay: Induction of apoptosis in human HCT116 cells assessed as early apoptotic cells at 1 uM after 12 hrs by annexin V-FITC/propidium iodide staining-based flow cytometry method (reference value: 3.8%); type: functional
HCT-116 [4] = assay: Induction of apoptosis in human HCT116 cells assessed as late apoptotic cells at 1 uM after 12 hrs by annexin V-FITC/propidium iodide staining-based flow cytometry method (reference value: 5.4%); type: functional
HCT-116 [5] = assay: Induction of apoptosis in human HCT116 cells assessed as necrotic cells at 1 uM after 12 hrs by annexin V-FITC/propidium iodide staining-based flow cytometry method (reference value: 4.8%); type: functional
HCT-116 [6] = assay: Induction of apoptosis in human HCT116 cells assessed as viable cells at 1 uM after 12 hrs by annexin V-FITC/propidium iodide staining-based flow cytometry method (reference value: 86.0%); type: functional; details: HCT-116, 12 h, read-out: Activity
MCF-10A [7] = assay: Induction of apoptosis in human MCF10A cells assessed as early apoptotic cells at 1 uM after 12 hrs by annexin V-FITC/propidium iodide staining-based flow cytometry method (reference value: 0.20%); type: cell-based; outline: as §1
MCF-10A [8] = assay: Induction of apoptosis in human MCF10A cells assessed as necrotic cells at 1 uM after 12 hrs by annexin V-FITC/propidium iodide staining-based flow cytometry method (reference value: 0.57%); type: cell-based; outline: as §1
[9] = Induction of apoptosis in human MCF10A cells assessed as viable cells at 1 uM after 12 hrs by annexin V-FITC/propidium iodide staining-based flow cytometry method (reference value: 95.4%); type: cell-based, MCF-10A; details: read-out: Activity; outline: as §1
HCT-116 [10] = assay: Induction of apoptosis in human HCT116 cells at 1 uM after 12 hrs by acridine orange/ethidium bromide staining-based fluorescence microscopic analysis; type: functional, cell-based
HCT-116 [11] = assay: Induction of reactive oxygen species generation in human HCT116 cells assessed as increase in mitochondrial superoxide generation at 1 uM after 12 hrs by MitoSOX red dye-based fluorescence microscopic analysis; type: functional, cell-based
HCT-116 [12] = assay: Induction of mitochondrial membrane depolarization in human HCT116 cells at 1 uM after 12 hrs by JC-1 staining based fluorescence microscopic analysis; type: functional, cell-based
HCT-116 [13] = assay: Cytotoxicity against human HCT116 cells assessed as reduction in cell viability after 72 hrs by MTS assay; type: functional, cell-based; details: HCT-116, 72 h
Outline: (§2)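 Cells kept in DMEM with 10% FBS at 37 °C, 5% CO2. Proliferation read by MTS (CellTiter 96 AQueous One) 72 h after exposure across a concentration range. IC50 is the concentration giving 50% proliferation inhibition. Triplicate wells, three independent experiments, mean ± SD.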

MCF7 [14] = assay: Cytotoxicity against human MCF7 cells assessed as reduction in cell viability after 72 hrs by MTS assay; type: functional, cell-based; details: MCF7, 72 h; outline: as §2
HCT-116 [15] = assay: Cytotoxicity against human HCT116 cells assessed as reduction in cell viability at 20 uM after 72 hrs by MTS assay relative to control; type: functional
Outline: (§3)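 Cells grown in DMEM with 10% FBS at 37 °C, 5% CO2, exposed to 20 μM for 72 h. Proliferation read by MTS and inhibition expressed relative to vehicle. ≥50% inhibition counted as active. Triplicate wells, three independent experiments.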

MCF7 [16] = assay: Cytotoxicity against human MCF7 cells assessed as reduction in cell viability at 20 uM after 72 hrs by MTS assay relative to control; type: functional; outline: as §3
A549 = assay: Cytotoxicity against human A549 cells assessed as reduction in cell viability after 72 hrs by MTS assay; type: functional, cell-based; details: A549, 72 h
Outline: (§4)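 MTS (CellTiter 96 AQueous One) proliferation read after 72 h of exposure across a concentration range. IC50 is the concentration giving 50% proliferation inhibition. Triplicate determinations in three independent experiments, mean ± SD.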

HeLa = assay: Cytotoxicity against human HeLa cells assessed as reduction in cell viability after 72 hrs by MTS assay; type: functional, cell-based; outline: as §4
HT-29 = assay: Cytotoxicity against human HT-29 cells assessed as reduction in cell viability after 72 hrs by MTS assay; type: functional, cell-based; details: HT-29, 72 h; outline: as §4
MDA-MB-231 = assay: Cytotoxicity against human MDA-MB-231 cells assessed as reduction in cell viability after 72 hrs by MTS assay; type: functional, cell-based; details: MDA-MB-231, 72 h; outline: as §4
MCF-10A [17] = assay: Cytotoxicity against human MCF10A cells assessed as reduction in cell viability after 72 hrs by MTS assay; type: cell-based; outline: as §4
HCT-116 [18] = assay: Cell cycle arrest in human HCT116 cells assessed as increase in accumulation of cells at sub-G1 phase after 24 hrs by propidium iodide staining-based flow cytometry method; type: functional
HCT-116 [19] = assay: Induction of apoptosis in human HCT116 cells after 24 hrs by annexin V-FITC/propidium iodide staining-based flow cytometry method; type: functional, cell-based
MCF-10A [20] = assay: Induction of apoptosis in human MCF10A cells after 24 hrs by annexin V-FITC/propidium iodide staining-based flow cytometry method; type: cell-based
HCT-116 [21] = assay: Induction of apoptosis in human HCT116 cells assessed as early apoptotic cells at 1 times IC50 after 24 hrs by annexin V-FITC/propidium iodide staining-based flow cytometry method (reference value: 3.8%); type: functional
HCT-116 [22] = assay: Induction of apoptosis in human HCT116 cells assessed as late apoptotic cells at 1 times IC50 after 24 hrs by annexin V-FITC/propidium iodide staining-based flow cytometry method (reference value: 5.4%); type: functional
HCT-116 [23] = assay: Induction of apoptosis in human HCT116 cells assessed as necrotic cells at 1 times IC50 after 24 hrs by annexin V-FITC/propidium iodide staining-based flow cytometry method (reference value: 4.8%); type: functional
HCT-116 [24] = assay: Induction of apoptosis in human HCT116 cells assessed as viable cells at 1 times IC50 after 24 hrs by annexin V-FITC/propidium iodide staining-based flow cytometry method (reference value: 86.0%); type: functional
HCT-116 [25] = assay: Induction of apoptosis in human HCT116 cells assessed as early apoptotic cells at 2 times IC50 after 24 hrs by annexin V-FITC/propidium iodide staining-based flow cytometry method (reference value: 3.8%); type: functional
HCT-116 [26] = assay: Induction of apoptosis in human HCT116 cells assessed as late apoptotic cells at 2 times IC50 after 24 hrs by annexin V-FITC/propidium iodide staining-based flow cytometry method (reference value: 5.4%); type: functional
HCT-116 [27] = assay: Induction of apoptosis in human HCT116 cells assessed as necrotic cells at 2 times IC50 after 24 hrs by annexin V-FITC/propidium iodide staining-based flow cytometry method (reference value: 4.8%); type: functional
HCT-116 [28] = assay: Induction of apoptosis in human HCT116 cells assessed as viable cells at 2 times IC50 after 24 hrs by annexin V-FITC/propidium iodide staining-based flow cytometry method (reference value: 86.0%); type: functional
MCF-10A [29] = assay: Induction of apoptosis in human MCF10A cells assessed as early apoptotic cells at 1 times IC50 after 24 hrs by annexin V-FITC/propidium iodide staining-based flow cytometry method (reference value: 0.20%); type: cell-based
MCF-10A [30] = assay: Induction of apoptosis in human MCF10A cells assessed as late apoptotic cells at 1 times IC50 after 24 hrs by annexin V-FITC/propidium iodide staining-based flow cytometry method (reference value: 3.81%); type: cell-based
MCF-10A [31] = assay: Induction of apoptosis in human MCF10A cells assessed as necrotic cells at 1 times IC50 after 24 hrs by annexin V-FITC/propidium iodide staining-based flow cytometry method (reference value: 0.57%); type: cell-based
[32] = Induction of apoptosis in human MCF10A cells assessed as viable cells at 1 times IC50 after 24 hrs by annexin V-FITC/propidium iodide staining-based flow cytometry method (reference value: 95.4%); type: cell-based, MCF-10A; details: read-out: Activity
MCF-10A [33] = assay: Induction of apoptosis in human MCF10A cells assessed as early apoptotic cells at 2 times IC50 after 24 hrs by annexin V-FITC/propidium iodide staining-based flow cytometry method (reference value: 0.20%); type: cell-based
MCF-10A [34] = assay: Induction of apoptosis in human MCF10A cells assessed as late apoptotic cells at 2 times IC50 after 24 hrs by annexin V-FITC/propidium iodide staining-based flow cytometry method (reference value: 3.81%); type: cell-based
MCF-10A [35] = assay: Induction of apoptosis in human MCF10A cells assessed as necrotic cells at 2 times IC50 after 24 hrs by annexin V-FITC/propidium iodide staining-based flow cytometry method (reference value: 0.57%); type: cell-based
[36] = Induction of apoptosis in human MCF10A cells assessed as viable cells at 2 times IC50 after 24 hrs by annexin V-FITC/propidium iodide staining-based flow cytometry method (reference value: 95.4%); type: cell-based, MCF-10A; details: read-out: Activity
HCT-116 [37] = assay: Induction of apoptosis in human HCT116 cells after 24 hrs by acridine orange/ethidium bromide staining-based fluorescence microscopic analysis; type: functional, cell-based
HCT-116 [38] = assay: Induction of reactive oxygen species generation in human HCT116 cells assessed as increase in mitochondrial superoxide generation at 1 to 2 times IC50 after 24 hrs by MitoSOX red dye-based fluorescence microscopic analysis; type: functional, cell-based
HCT-116 [39] = assay: Induction of mitochondrial membrane depolarization in human HCT116 cells at 2 times IC50 after 24 hrs by JC-1 staining based fluorescence microscopic analysis; type: functional, cell-based
Outline: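 HCT-116 cells exposed at 2× IC50 for 24 h, washed, then stained with JC-1 in fresh medium for 20 min at 37 °C and rinsed. Red aggregates and green monomers imaged by fluorescence microscopy at 40×.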

HCT-116 [40] = assay: Induction of apoptosis in human HCT116 cells accumulation of cleaved PARP1 level at 2 times IC50 after 12 hrs by Western blot analysis; type: functional, cell-based
Outline: (§5)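 Whole lysates in SDS/β-mercaptoethanol sample buffer run on 4–18% gradient SDS-PAGE and transferred to PVDF. Blocked in 5% milk/PBST, primary antibodies overnight at 4 °C, HRP secondaries 1 h. β-actin served as loading reference.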

HCT-116 [41] = assay: Induction of apoptosis in human HCT116 cells accumulation of cleaved caspase-3 level at 2 times IC50 after 12 hrs by Western blot analysis; type: functional, cell-based; outline: as §5
HCT-116 [42] = assay: Induction of apoptosis in human HCT116 cells accumulation of cleaved caspase-7 level at 2 times IC50 after 12 hrs by Western blot analysis; type: functional, cell-based; outline: as §5
HCT-116 [43] = assay: Induction of apoptosis in human HCT116 cells accumulation of cleaved caspase-9 level at 2 times IC50 after 12 hrs by Western blot analysis; type: functional, cell-based; outline: as §5
HCT-116 [44] = assay: Induction of apoptosis in human HCT116 cells accumulation of cleaved caspase-9 level at 2 times IC50 after 8 hrs by Western blot analysis; type: functional, cell-based; outline: as §5
[45] = Selectivity index, ratio of IC50 for human MCF10A cells to IC50 for human MCF7 cells; type: toxicity; details: MCF10A cells versus MCF7 cells, read-out: Ratio IC50

## CN[C@@H]1C[C@H]2O[C@@](C)([C@@H]1OC)n1c3ccccc3c3c4c(c5c6ccccc6n2c5c31)C(=O)NC4 [STAUROSPORINE]
HCT-116 [1]
  Activity: Dose-dependent effect
MCF-10A [2]
  Activity: Dose-dependent effect
HCT-116 [3]
  Activity: 25.6%
HCT-116 [4]
  Activity: 8.4%
HCT-116 [5]
  Activity: 3%
HCT-116 [6]
  viability at 1 µM: 63.1%
MCF-10A [7]
  Activity: 2.18%
MCF-10A [8]
  Activity: 1.22%
[9]
  viability at 12 h, 1 µM: 85.6%
HCT-116 [10]
  Activity: Active
HCT-116 [11]
  Activity: Active
HCT-116 [12]
  Activity: Active

## COc1ccc(OC)c(C(=O)/C=C/c2nc3ccccc3c(=O)[nH]2)c1
HCT-116 [13]
  IC50: 3.56 µM
MCF7 [14]
  IC50: 4.08 µM
HCT-116 [15]
  Activity: >=50%
MCF7 [16]
  Activity: >=50%
A549
  IC50: 12.7 µM
HeLa
  IC50: 8.37 µM
HT-29
  IC50: 6.18 µM
MDA-MB-231
  IC50: 10.6 µM
MCF-10A [17]
  IC50: 9.81 µM
HCT-116 [18]
  Activity: Dose-dependent effect
HCT-116 [19]
  Activity: Dose-dependent effect
MCF-10A [20]
  Activity: Dose-dependent effect
HCT-116 [21]
  Activity: 2.1%
HCT-116 [22]
  Activity: 10.8%
HCT-116 [23]
  Activity: 8.9%
HCT-116 [24]
  Activity: 78.2%
HCT-116 [25]
  Activity: 6.9%
HCT-116 [26]
  Activity: 29.1%
HCT-116 [27]
  Activity: 9.7%
HCT-116 [28]
  Activity: 54.3%
MCF-10A [29]
  Activity: 0.3%
MCF-10A [30]
  Activity: 4.67%
MCF-10A [31]
  Activity: 0.62%
[32]
  viability at 24 h, 1 times IC50: 94.4%
MCF-10A [33]
  Activity: 1.19%
MCF-10A [34]
  Activity: 5.38%
MCF-10A [35]
  Activity: 0.87%
[36]
  viability at 24 h, 2 times IC50: 92.6%
HCT-116 [37]
  Activity: Dose-dependent effect
HCT-116 [38]
  Activity: Active
HCT-116 [39]
  Activity: Active
HCT-116 [40]
  Activity: Active
HCT-116 [41]
  Activity: Active
HCT-116 [42]
  Activity: Active
HCT-116 [43]
  Activity: Active
HCT-116 [44]
  Activity: Active
[45]
  selectivity ratio: > 2
